# Published values collected from several papers.
# Lines come from different studies, so protocols differ.
# Target: 3-phosphoinositide-dependent protein kinase 1 (PDPK1, Homo sapiens, UniProt O15530)
Structure (SMILES),assay,conditions,inhibition
CC/C(=N\NC(=O)NCc1cccc(O)c1)c1ccc(O)c(C)c1O,"enzyme activity, inhibitor",0.1 µM,-1.2%
CCN(CC)CCNC(=O)c1c(C)[nH]c(/C=C2\C(=O)Nc3ccc(F)cc32)c1C,"binding, competition with immobilised ligand",10 µM,71%
O=C(CSc1nc2nccnc2c(=O)n1CCc1ccccc1)Nc1nccs1,"enzyme activity, inhibitor",10 µM,11%
COc1cc2ncnc(Nc3ccc(Oc4ccccc4)cc3C)c2cc1OC,"enzyme activity, inhibitor",1 µM,-2%
CNC(=O)c1cc(Oc2ccc(NC(=O)Nc3ccc(Cl)c(C(F)(F)F)c3)cc2)ccn1,"enzyme activity, inhibitor",10 µM,8%
CC(C)COc1cccc(Cl)c1-c1cc2cnc(N)nc2nc1N1C[C@@H]2[C@@H](N)[C@@H]2C1,"enzyme activity, inhibitor, FRET",25 µM,0%
CN(C)C1CCN(CC#Cc2nn(C3CCCC3)c3nc(NCc4ccccc4)ncc23)C1 (stereo not drawn),"enzyme activity, inhibitor, FRET",0.1 µM,0%
Cc1ccc(Nc2nccc(N(C)c3ccc4c(C)n(C)nc4c3)n2)cc1S(N)(=O)=O,"enzyme activity, inhibitor",10 µM,34%
CCCS(=O)(=O)Nc1ccc(F)c(C(=O)c2c[nH]c3ncc(-c4ccc(Cl)cc4)cc23)c1F,"enzyme activity, inhibitor",1 µM,< 10%
c1ccc(CNc2nc(N3CCOc4ccccc43)nc3c2CCCC3)cc1,"target engagement in cells, inhibitor, chemoproteomics",20 mM,-11.8%
COc1cc(C[C@H]2C(=O)OC[C@@H]2Cc2ccc(OC)c(OC)c2)ccc1O,"enzyme activity, inhibitor, ADP detection",100 µM,18.6%
C=CC(=O)Nc1cc(Nc2nccc(Nc3cc(Cl)c(F)cc3C(C)(C)O)n2)c(OC)cc1N1CC[C@@H](N(C)C)C1,"enzyme activity, inhibitor",1 µM,-2%
